Assay [1] concerns U138-MG. In words: Cytotoxicity against human U138MG cells assessed as dose enhancement ratio at 0.1 nM after 72 hrs in presence of 2 Gy dose of proton irradiation by trypan blue dye based assay. Type of assay: functional. Summed up: (§1)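 U-138 MG cells received the drug at 0.1, 0.5 or 1.0 nM, alone or combined with a 2 Gy proton exposure. Viable cell number was counted at 72 h. The dose enhancement ratio was calculated from combined versus single treatments.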

Assay [2] has as its system U138-MG. Briefly: Induction of apoptosis in human U138MG cells at 0.1 nM after 72 hrs in presence of 6 Gy dose of proton irradiation by Annexin V staining based flow cytometry. Type of assay: functional, cell-based.
In assay [3] the test system is U138-MG. In words: Induction of apoptosis in human U138MG cells at 0.1 nM after 72 hrs by Annexin V staining based flow cytometry. Type of assay: functional, cell-based. A digest of the protocol:
(§2)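 U-138 MG cells were treated with 0.1 nM drug and analysed by flow cytometry at 72 h: annexin V binding for apoptosis and 7-AAD uptake for necrosis.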
(In general: A flow cytometer gives signals particle by particle.)

The test system of assay [4] is U138-MG. In words: Anticlonogenic activity against human U138MG cells assessed as dose enhancement ratio pretreated for 2 hrs followed by 1 to 8 Gy dose of proton irradiation measured after 10 to 14 days by methylene blue staining based method. Type of assay: functional. A digest of the protocol: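 U-138 MG clonogenic assay: cells were pretreated with 0.001 nM drug, then given 1–8 Gy protons. Colonies of 50 or more cells were counted at 14 days. The ratio compares the combined survival fraction with that expected from each modality given separately.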

In assay [5] the test system is U138-MG. In words: Induction of necrosis in human U138MG cells at 0.1 nM after 72 hrs in presence of 6 Gy dose of proton irradiation by 7-AAD staining based flow cytometry. Type of assay: functional, cell-based.
Assay [6] concerns U138-MG. Briefly: Cytotoxicity against human U138MG cells assessed as decrease in cell viability after 72 hrs by trypan blue dye based assay. Type of assay: functional.
In assay [7] the test system is U138-MG. In words: Induction of necrosis in human U138MG cells assessed as dose enhancement ratio at 0.1 nM after 72 hrs in presence of 2 Gy dose of proton irradiation by 7-AAD staining based flow cytometry. Type of assay: functional. A digest of the protocol: (§3)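 Flow cytometry of U-138 MG cells 72 h after 0.1 nM drug combined with 2 Gy protons: annexin V for apoptosis, 7-AAD for necrosis. The enhancement ratio was derived against single treatments.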

Assay [8] deals with U138-MG. Briefly: Induction of apoptosis in human U138MG cells assessed as dose enhancement ratio at 0.1 nM after 72 hrs in presence of 2 Gy dose of proton irradiation by Annexin V staining based flow cytometry. Type of assay: functional. Summed up: as §3
Assay [9] concerns U138-MG. In words: Cytotoxicity against human U138MG cells assessed as decrease in cell viability at 0.5 to 1 nM after 72 hrs in presence of 2 Gy dose of proton irradiation by trypan blue dye based assay. Type of assay: functional. A digest of the protocol:
as §1

The test system of assay [10] is U138-MG. In words: Anticlonogenic activity against human U138MG cells assessed as decrease in cell survival after 14 days by methylene blue staining based method. Type of assay: functional. To be noted: 336 h. Summed up:
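Clonogenic survival of U-138 MG human glioblastoma cells after drug exposure alone. Colonies of 50 or more cells were counted 14 days after exposure, and survival curves were calculated from the counts.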

Assay [11] relates to U138-MG. Briefly: Cytotoxicity against human U138MG cells assessed as cell survival at 0.5 nM after 72 hrs by trypan blue dye based assay. Type of assay: functional. Conditions: read-out: Survival.
Assay [12] concerns U138-MG. In words: Induction of necrosis in human U138MG cells at 0.1 nM after 72 hrs by 7-AAD staining based flow cytometry. Type of assay: functional, cell-based. Summed up: as §2
Assay [13] deals with U138-MG. Briefly: Cytotoxicity against human U138MG cells assessed as cell survival at 0.1 nM after 72 hrs by trypan blue dye based assay. Type of assay: functional. To be noted: read-out: Survival.
In assay [14] the test system is U138-MG. Briefly: Anticlonogenic activity against human U138MG cells assessed as cell survival at 0.001 nM pretreated for 2 hrs followed by 1 to 8 Gy dose of proton irradiation measured after 10 to 14 days by methylene blue staining based method. Type of assay: functional. Conditions: light or radiation study, read-out: Survival. Summed up:
(§4)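 U-138 MG cells were exposed to 0.001 nM drug before proton irradiation at 1–8 Gy. Colonies of at least 50 cells were counted 14 days after exposure, and survival fractions and curves were derived.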

The test system of assay [15] is U138-MG. In words: Anticlonogenic activity against human U138MG cells assessed as decrease in cell survival pretreated for 2 hrs followed by 1 to 8 Gy dose of proton irradiation measured after 10 to 14 days by methylene blue staining based method. Type of assay: functional. Conditions: light or radiation study. A digest of the protocol: as §4
Assay [16] deals with U138-MG. Briefly: Cytotoxicity against human U138MG cells assessed as cell survival at higher doses after 72 hrs by trypan blue dye based assay. Type of assay: functional.

Active and inactive are the calls of the source. No cut-off for these calls is given here.

For `COC(=O)c1cc2c([nH]1)C(=O)C=C1N(C(=O)c3cc4cc(OC)c(OC)c(OC)c4[nH]3)C[C@H]3C[C@]123` [DUOCARMYCIN], the Ratio with U138-MG [1] turned out to be 1.6; in the assay on U138-MG [4], 2.17; in the assay with U138-MG [7], 4; with U138-MG [8], 2.5. Moreover, the outcome in the assay with U138-MG [2] and with U138-MG [5] was inactive. For the same molecule, the outcome in the assay with U138-MG [3], in the assay with U138-MG [9], in the assay on U138-MG [12] and in the assay on U138-MG [16] was Active. In the assay with U138-MG [6], the Activity entry was “Dose-dependent effect”. Besides, the 50% inhibitory concentration (IC50) is 400 pM with U138-MG [6], 1.8 pM with U138-MG [10] and 443 pM with U138-MG [15]. The viability at 0.0005 µM in the assay with U138-MG [11] was determined as 25%. The viability at 0.0001 µM in the assay with U138-MG [13] came out at 65%. Besides, the viability at 1 pM in the assay on U138-MG [14] was found to be 54%.

The term IC50 denotes the midpoint of a concentration-inhibition curve.

These data come from ChEMBL document CHEMBL4229393, “Duocarmycin SA, a potent antitumor antibiotic, sensitizes glioblastoma cells to proton radiation” (Bioorg Med Chem Lett, 2018).
